{"source": "paper PMC8230583", "about": "(Polymer Chemistry, 2021)", "test": "Critical aggregation concentration by Nile Red fluorimetry", "type": "physicochemical", "details": "ratio of CAC in water to CAC in 150 mM NaCl", "how_it_was_run": "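Each compound was dissolved in water or 0.15 M NaCl with mild shaking or sonication, and stocks were equilibrated overnight at room temperature. Diluted samples (pH 4.0–5.5) were equilibrated ≥3 h at room temperature. Nile Red was added from a 1 mg ml−1 acetone stock and samples equilibrated 30 min more. Emission (575–740 nm, excitation 550 nm) was recorded to follow the shift of the Nile Red maximum.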"}
{"substance": "FDFF", "values": [{"measurement": "CAC in the presence of salt, times lower than in pure water", "value": 1.2, "unit": "times"}]}
